Data: ChEMBL document CHEMBL1938393, “Multiparameter exploration of piperazine derivatives as δ-opioid receptor agonists for CNS indications” (Bioorg Med Chem Lett, 2012)

Columns and labels:
MDR1 (P-gp), human = assay: Apparent permeability across apical to basolateral side in MDCK cells transfected with human MDR1 gene; format: ADME, cell-based, Canis lupus familiaris; conditions: dog
In short: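 Transport assay on MDCK cell monolayers transfected with the human MDR1 gene; flux measured in the apical-to-basolateral direction.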

[1] = target: Delta-type opioid receptor (Homo sapiens, UniProt P41143); assay: Displacement of [I125]deltorphin from delta-opioid receptor overexpressed in human HEK293 cells; format: cell-based
Sequence of Delta-type opioid receptor (P41143 whole entry): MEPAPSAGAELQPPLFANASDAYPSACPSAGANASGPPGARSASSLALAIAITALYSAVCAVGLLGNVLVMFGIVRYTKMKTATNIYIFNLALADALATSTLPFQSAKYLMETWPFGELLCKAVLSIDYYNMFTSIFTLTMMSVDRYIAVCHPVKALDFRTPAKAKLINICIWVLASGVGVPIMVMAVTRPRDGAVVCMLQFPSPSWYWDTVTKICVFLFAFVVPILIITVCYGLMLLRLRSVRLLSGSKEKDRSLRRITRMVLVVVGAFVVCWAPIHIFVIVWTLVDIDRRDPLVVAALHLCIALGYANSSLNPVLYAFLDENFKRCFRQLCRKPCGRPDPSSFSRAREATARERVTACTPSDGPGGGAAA

[2] = Intrinsic clearance in human liver microsomes; format: ADME, Microsome; conditions: read-out: CLH
HEK293 = assay: Selectivity ratio of IC50 for mu-opioid receptor overexpressed in human HEK293 cells to IC50 for delta-opioid receptor overexpressed in human HEK293 cells; format: cell-based
[3] = target: Voltage-gated inwardly rectifying potassium channel KCNH2 (Homo sapiens, UniProt Q12809); assay: Inhibition of human Erg
Sequence of Voltage-gated inwardly rectifying potassium channel KCNH2 (Q12809 whole entry): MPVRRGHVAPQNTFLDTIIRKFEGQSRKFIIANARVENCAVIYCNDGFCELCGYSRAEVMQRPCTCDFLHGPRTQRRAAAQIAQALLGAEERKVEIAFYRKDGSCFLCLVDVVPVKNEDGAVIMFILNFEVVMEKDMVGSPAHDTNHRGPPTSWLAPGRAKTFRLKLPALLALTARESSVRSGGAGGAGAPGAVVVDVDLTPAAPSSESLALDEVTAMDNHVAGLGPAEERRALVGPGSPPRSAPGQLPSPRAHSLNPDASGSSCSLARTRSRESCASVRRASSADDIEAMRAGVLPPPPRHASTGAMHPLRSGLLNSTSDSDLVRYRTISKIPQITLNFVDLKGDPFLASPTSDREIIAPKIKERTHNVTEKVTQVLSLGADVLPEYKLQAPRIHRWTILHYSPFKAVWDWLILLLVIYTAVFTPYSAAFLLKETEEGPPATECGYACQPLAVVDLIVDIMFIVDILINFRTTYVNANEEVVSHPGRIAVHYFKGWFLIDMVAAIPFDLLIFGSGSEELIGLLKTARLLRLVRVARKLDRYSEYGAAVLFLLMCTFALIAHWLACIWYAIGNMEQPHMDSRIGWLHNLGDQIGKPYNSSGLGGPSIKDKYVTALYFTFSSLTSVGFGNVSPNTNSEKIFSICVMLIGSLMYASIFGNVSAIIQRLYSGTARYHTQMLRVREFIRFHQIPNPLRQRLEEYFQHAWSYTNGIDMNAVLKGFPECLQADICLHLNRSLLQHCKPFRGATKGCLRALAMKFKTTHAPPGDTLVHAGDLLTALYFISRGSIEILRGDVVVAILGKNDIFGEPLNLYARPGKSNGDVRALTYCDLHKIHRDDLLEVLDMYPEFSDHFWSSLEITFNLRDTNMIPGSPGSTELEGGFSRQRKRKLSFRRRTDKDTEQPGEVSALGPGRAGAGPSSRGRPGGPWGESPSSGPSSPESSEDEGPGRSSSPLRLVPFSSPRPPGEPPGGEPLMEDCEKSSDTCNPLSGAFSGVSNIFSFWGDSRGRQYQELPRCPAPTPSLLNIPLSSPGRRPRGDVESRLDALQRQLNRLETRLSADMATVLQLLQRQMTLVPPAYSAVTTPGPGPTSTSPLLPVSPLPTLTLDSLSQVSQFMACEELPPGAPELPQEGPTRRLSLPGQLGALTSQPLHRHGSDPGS

| Compound | Papp A→B (MDR1 (P-gp), human) | IC50 [1] | microsomal CLint [2] | Ratio IC50 (HEK293) | IC50 [3] |
| --- | --- | --- | --- | --- | --- |
| CCN(C)C(=O)c1ccc([C@H](c2cccnc2)N2CCN(Cc3cscn3)CC2)cc1 | < 0.1 ×10⁻⁶ cm/s | 4.7 nM | 40 µL/min/mg | – | – |
| CCN(C)C(=O)c1ccc([C@H](c2cccc(NC(=O)C3CCC3)c2)N2CCN(Cc3cccnc3)CC2)cc1 | < 0.1 ×10⁻⁶ cm/s | 6.6 nM | 85 µL/min/mg | > 1500 | 28000 nM |
| CCN(CC)C(=O)c1ccc([C@H](c2cccc(NC(=O)OC)c2)N2CCN(Cc3cccnc3)CC2)cc1 | 0.3 ×10⁻⁶ cm/s | – | 110 µL/min/mg | – | – |
| CN(CCO)C(=O)c1ccc([C@H](c2cccc(NC(=O)C3CC3)c2)N2CCN(Cc3ccc(F)cc3)CC2)cc1 | < 0.1 ×10⁻⁶ cm/s | 0.27 nM | 36 µL/min/mg | 11000 | 15000 nM |
| CCOC(=O)Nc1ccc([C@@H](c2ccc(C(=O)N(CC)CC)cc2)N2CCN(Cc3cscn3)CC2)cc1 | 0.13 ×10⁻⁶ cm/s | 1.3 nM | 21 µL/min/mg | 2700 | 7300 nM |
| CCN(C)C(=O)c1ccc([C@H](c2cccnc2)N2CCN(Cc3ccccn3)CC2)cc1 | 0.12 ×10⁻⁶ cm/s | 2 nM | 33 µL/min/mg | > 5100 | 13000 nM |
| CCN(C)C(=O)c1ccc([C@H](c2cccc(NC(=O)C3CC3)c2)N2CCN(CCCOC)CC2)cc1 | – | 23 nM | < 4 µL/min/mg | 33 | 13000 nM |
| CCOC(=O)Nc1cccc([C@@H](c2ccc(C(=O)N(C)CC)cc2)N2CCN(Cc3nc[nH]c3C)CC2)c1 | < 0.1 ×10⁻⁶ cm/s | 0.26 nM | 17 µL/min/mg | 14000 | > 33000 nM |
| CCN(C)C(=O)c1ccc([C@H](c2ccccn2)N2CCN(Cc3ccccn3)CC2)cc1 | 0.25 ×10⁻⁶ cm/s | 5.2 nM | 20 µL/min/mg | > 1900 | > 33000 nM |
| CCOC(=O)Nc1ccccc1[C@@H](c1ccc(C(=O)N(CC)CC)cc1)N1CCN(Cc2ccccn2)CC1 | 0.43 ×10⁻⁶ cm/s | 1.4 nM | 650 µL/min/mg | > 6000 | 9900 nM |
| CCN(C)C(=O)c1ccc([C@H](c2cccc(NC(=O)OC)c2)N2CCN(Cc3cscn3)CC2)cc1 | 0.12 ×10⁻⁶ cm/s | 0.094 nM | 38 µL/min/mg | 15000 | 17000 nM |
| CCN(C)C(=O)c1ccc([C@H](c2cccc(NC(=O)C3CC3)c2)N2CCN(Cc3nc(C)cs3)CC2)cc1 | – | > 100 nM | 160 µL/min/mg | < 100 | 18000 nM |
| O=C(Nc1cccc([C@@H](c2ccc(C(=O)N3CCC3)cc2)N2CCN(Cc3ccc(F)cc3)CC2)c1)C1CC1 | < 0.1 ×10⁻⁶ cm/s | 0.9 nM | 49 µL/min/mg | 480 | 3600 nM |
| CCOC(=O)Nc1ccccc1[C@@H](c1ccc(C(=O)N(CC)CC)cc1)N1CCN(Cc2cscn2)CC1 | < 0.1 ×10⁻⁶ cm/s | – | 430 µL/min/mg | – | – |
| CCOC(=O)Nc1cccc([C@@H](c2ccc(C(=O)N(C)CC)cc2)N2CCN(Cc3c[nH]c(C)n3)CC2)c1 | < 0.1 ×10⁻⁶ cm/s | 0.7 nM | < 4 µL/min/mg | > 12000 | > 33000 nM |
| CCOC(=O)Nc1cccc([C@@H](c2ccc(C(=O)N3CCC3)cc2)N2CCN(Cc3cccnc3)CC2)c1 | 0.18 ×10⁻⁶ cm/s | 4.1 nM | 53 µL/min/mg | > 2200 | 11000 nM |
| CCN(CC)C(=O)c1ccc([C@H](c2cccc(NC(=O)OC)c2)N2CCN(Cc3cncs3)CC2)cc1 | 0.22 ×10⁻⁶ cm/s | 0.35 nM | 100 µL/min/mg | – | – |
| CCOC(=O)Nc1cccc([C@@H](c2ccc(C(=O)N(CC)CC)cc2)N2CCN(Cc3cscn3)CC2)c1 | < 0.1 ×10⁻⁶ cm/s | 0.071 nM | 210 µL/min/mg | 6200 | 5400 nM |
| CCN(CC)C(=O)c1ccc([C@H](c2cccc(NC(=O)C3CC3)c2)N2CCN(Cc3ccccn3)CC2)cc1 | – | 0.068 nM | 260 µL/min/mg | > 120000 | 20000 nM |
| CCN(CC)C(=O)c1ccc([C@H](c2cccc(NC(=O)C3CC3)c2)N2CCN(Cc3ccc(F)cc3)CC2)cc1 | < 0.1 ×10⁻⁶ cm/s | 0.29 nM | 150 µL/min/mg | 5200 | 11000 nM |
| CCN(CC)C(=O)c1ccc([C@H](c2cccc(NC(=O)C3CC3)c2)N2CCN(CCOC)CC2)cc1 | < 0.1 ×10⁻⁶ cm/s | 1.1 nM | 26 µL/min/mg | > 9400 | > 30000 nM |
